According to ChEMBL document CHEMBL5038671, “Hydrophobic Tagging-Induced Degradation of PDEδ in Colon Cancer Cells” (ACS Med Chem Lett, 2022):

Tests used:
HCT-116 = assay: Antiproliferative activity against human HCT-116 cells assessed as cell growth inhibition and measured after 72 hrs by CCK8 assay; conditions: HCT-116, 72 h
SW480 [1] = assay: Antiproliferative activity against human SW480 cells assessed as cell growth inhibition and measured after 72 hrs by CCK8 assay; conditions: SW480, 72 h
SW480 [2] = assay: Antiproliferative activity against human SW480 cells assessed as apoptosis induction at 50 uM measured for 24 hrs by Annexin V-FITC/PI staining based flow cytometry analysis (reference value: 46%); type: functional
SW480 [3] = assay: Antiproliferative activity against human SW480 cells assessed as apoptosis induction at 30 uM measured for 24 hrs by Annexin V-FITC/PI staining based flow cytometry analysis (reference value: 46%); type: functional
SW480 [4] = assay: Antiproliferative activity against human SW480 cells assessed as apoptosis induction at 40 uM measured for 24 hrs by Annexin V-FITC/PI staining based flow cytometry analysis (reference value: 46%); type: functional
SW480 [5] = assay: Down regulation of p-ERK expression in human SW480 cells measured for 24 hrs by western blot analysis; type: functional, cell-based
How it was run: (§1)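 PDEδ downstream proteins examined in SW480 cells treated 24 h, by Western blot; blots repeated at least three times, bar graphs as mean ± SD.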

SW480 [6] = assay: Down regulation of p-Akt expression in human SW480 cells measured for 24 hrs by western blot analysis; type: functional, cell-based; how it was run: as §1
[7] = molecular target: Retinal rod rhodopsin-sensitive cGMP 3',5'-cyclic phosphodiesterase subunit delta (Homo sapiens, UniProt O43924); assay: Binding affinity to PDE delta (unknown origin) assessed as dissociation constant measured after 2 hrs by fluorescence polarization assay
Retinal rod rhodopsin-sensitive cGMP 3',5'-cyclic phosphodiesterase subunit delta, sequence (O43924 whole entry): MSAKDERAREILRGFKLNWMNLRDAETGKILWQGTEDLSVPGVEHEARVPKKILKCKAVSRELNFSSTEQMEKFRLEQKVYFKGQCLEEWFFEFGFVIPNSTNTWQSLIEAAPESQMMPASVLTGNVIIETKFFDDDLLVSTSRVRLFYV

SMILES | IC50 (HCT-116) | IC50 (SW480 [1]) | also measured
Cc1ccc(-n2nc3c(=O)n(CCCC(=O)NCCc4ccc(NC(=O)CCCCCC(=O)NCC56CC7CC(CC(C7)C5)C6)cc4)nc(C)c3c2C)cc1 | > 100 µM | > 100 µM | 
Cc1ccc(-n2nc3c(=O)n(CCCC(=O)NCCOCCOCCNC(=O)CC45CC6CC(CC(C6)C4)C5)nc(C)c3c2C)cc1 | 18.5 µM | 5.4 µM | 
Cc1ccc(-n2nc3c(=O)n(CCCC(=O)NCCCCCCCCNC(=O)CC45CC6CC(CC(C6)C4)C5)nc(C)c3c2C)cc1 | 17.7 µM | 5.6 µM | 
Cc1ccc(-n2nc3c(=O)n(CCCC(=O)NC45CC6CC(CC(C6)C4)C5)nc(C)c3c2C)cc1 | > 100 µM | > 100 µM | 
Cc1ccc(-n2nc3c(=O)n(CCCC(=O)NCCCC(=O)NCC45CC6CC(CC(C6)C4)C5)nc(C)c3c2C)cc1 | 11.4 µM | 8 µM | 
Cc1ccc(-n2nc3c(=O)n(CCCC(=O)NCC(C)c4ccccc4)nc(C)c3c2C)cc1 (centres undefined) | 82.4 µM | 18.3 µM | Activity (SW480 [2]): 5.4%
Cc1ccc(-n2nc3c(=O)n(CCCC(=O)NCCCCCCNC(=O)CC45CC6CC(CC(C6)C4)C5)nc(C)c3c2C)cc1 | 7.7 µM | 4.8 µM | Activity (SW480 [3]): 15.23%; Activity (SW480 [4]): 83.67%; Activity (SW480 [5]): Dose-Dependent Effect; Activity (SW480 [6]): Dose-Dependent Effect
Cc1ccc(-n2nc3c(=O)n(CCCC(=O)NCCNC(=O)CC45CC6CC(CC(C6)C4)C5)nc(C)c3c2C)cc1 | 20.4 µM | 10 µM | 
Cc1ccc(-n2nc3c(=O)n(CCCC(=O)NCC45CC6CC(CC(C6)C4)C5)nc(C)c3c2C)cc1 | > 100 µM | > 100 µM | 
Cc1ccc(-n2nc3c(=O)n(CCCC(=O)NCCCCCC(=O)NCC45CC6CC(CC(C6)C4)C5)nc(C)c3c2C)cc1 | 32.5 µM | > 100 µM | 
Cc1ccc(-n2nc3c(=O)n(CCCC(=O)NCCc4ccc(NC(=O)CCCC(=O)NCC56CC7CC(CC(C7)C5)C6)cc4)nc(C)c3c2C)cc1 | 39 µM | 19.8 µM | 
Cc1ccc(-n2nc3c(=O)n(CCCC(=O)NCCc4ccc(NC(=O)CCCCCCCCCC(=O)NCC56CC7CC(CC(C7)C5)C6)cc4)nc(C)c3c2C)cc1 | > 100 µM | 14 µM | Ki [7]: > 1 µM
Cc1ccc(-n2nc3c(=O)n(CCCC(=O)NCCCCNC(=O)CC45CC6CC(CC(C6)C4)C5)nc(C)c3c2C)cc1 | 50.7 µM | 7 µM | 
Cc1ccc(-n2nc3c(=O)n(CCCC(=O)NCCc4ccc(NC(=O)CCCCCCNC(=O)CC56CC7CC(CC(C7)C5)C6)cc4)nc(C)c3c2C)cc1 | > 100 µM | > 100 µM | 
